The nature of experiment [1]: Cytotoxicity against mouse cloned EN2 cells after 2 hrs by MTT assay. The conditions noted are these: EN2, 2 h. The format is functional, cell-based. In outline:
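Murine EN2 Ehrlich ascites cells (RPMI 1640, 10% heat-inactivated FBS, exponential growth, >95% trypan blue exclusion), 500 cells/well, exposed 2 h at 37 °C, 5% CO2. Compound washed out in three spin steps, then 72 h further culture. MTT added for 3 h 45 min, formazan dissolved in DMSO, A550 read. IC50 = 50% growth inhibition vs medium-blank-corrected control; mean ± SD, n≥3.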

A short description of experiment [2]: Cytotoxicity against mouse cloned EN2 cells after 72 hrs by MTT assay. The conditions noted are these: EN2, 72 h. The format is functional, cell-based. In outline: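 EN2 murine cloned Ehrlich ascites line, grown in suspension in RPMI 1640 with 10% heat-inactivated FBS and used in exponential growth. 500 cells/well, continuous 72 h compound exposure at 37 °C, 5% CO2. Stocks 10 mM in EtOH or DMSO. Read-out: MTT reduction over 3 h 45 min, formazan in DMSO, A550. IC50 is 50% growth inhibition relative to control; mean ± SD, n≥3.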

Bounds are passed on as bounds.

As for `C[C@@H]1C[C@H]2OC(=O)[C@@H](C)[C@H]2[C@H](O)[C@]2(C)C(=O)C=C[C@@H]12`, the 50% inhibitory concentration (IC50) in experiment [1] is 128 µM; in experiment [2], 6.5 µM.
For the molecule `C=C1C(=O)O[C@@H]2C[C@@H](C)[C@@H]3[C@@H](OC(C)=O)C[C@@H](O)[C@@]3(C)C[C@H]12`, the results for the IC50 in experiment [1] and in experiment [2] were 102 µM and 10.6 µM, respectively.
Consider `CC(=O)O[C@H]1[C@@H]2[C@H](C)C(=O)O[C@@H]2C[C@@H](C)[C@@H]2C=CC(=O)[C@]21C`, for which the IC50 in experiment [1] was 43 µM; in experiment [2], 3.5 µM.
For `CC(C)CC(=O)O[C@H]1[C@@H]2[C@H](C)C(=O)O[C@@H]2C[C@@H](C)[C@@H]2C=CC(=O)[C@]21C` the same measures were 20 µM and 1.7 µM.
As to `C=C1C(=O)O[C@@H]2C[C@@H](C)[C@@H]3[C@@H](O)C[C@@H](O)[C@@]3(C)[C@@H](OC(=O)/C(C)=C/C)[C@H]12`, the IC50 was greater than 100 µM in experiment [1] and 20.7 µM in experiment [2].
For `C=C1C(=O)O[C@@H]2C[C@@H](C)[C@@H]3[C@@H](O)C[C@@H](OC(=O)/C(C)=C/C)[C@@]3(C)[C@@H](O)[C@H]12`, the IC50 in experiment [1] was 116 µM; in experiment [2], 10.4 µM.
In the case of `C/C=C(\C)C(=O)O[C@H]1[C@@H]2[C@H](C)C(=O)O[C@@H]2C[C@@H](C)[C@@H]2C=CC(=O)[C@]21C`, the IC50 turned out to be 19 µM in experiment [1] and 2.6 µM in experiment [2].
With `C=C1C(=O)O[C@@H]2C[C@@H](C)[C@@H]3[C@@H](O)C[C@@H](O)[C@@]3(C)[C@@H](O)[C@H]12`, in experiment [2], the half-inhibitory concentration (IC50) came out at 13.6 µM.
Turning to `C=C1C(=O)O[C@@H]2C[C@@H](C)[C@@H]3C=CC(=O)[C@@]3(C)[C@@H](OC(=O)/C(C)=C/C)[C@H]12`, the results for the IC50 in experiment [1] and in experiment [2] were 5.3 µM and 1 µM, respectively.
Turning to `C=C1C(=O)O[C@H]2C[C@@H](C)[C@@H]3C=CC(=O)[C@@]3(C)[C@H](OC(=O)CC(C)C)[C@H]12`, the concentration for half-maximal inhibition (IC50) in experiment [1] was determined as 5.4 µM; in experiment [2], 0.99 µM.
On to `CC(=O)O[C@H]1C[C@@H](O)[C@]2(C)[C@@H]1[C@H](C)C[C@H]1OC(=O)[C@@H](C)[C@H]1[C@@H]2O`, for which the half-inhibitory concentration (IC50) in experiment [1] and in experiment [2] was greater than 100 µM in each case.
As to `C/C=C(\C)C(=O)O[C@H]1[C@@H]2[C@H](C)C(=O)O[C@@H]2C[C@@H](C)[C@@H]2[C@@H](O)CC(=O)[C@]21C`, the values for the IC50 in experiment [1] and in experiment [2] were greater than 100 µM and 76 µM, respectively.
`C=C1C(=O)O[C@@H]2C[C@@H](C)[C@@H]3[C@@H](O)C[C@@H](O)[C@@]3(C)C[C@H]12` had an IC50 in experiment [2] of 15.2 µM.
In the case of `C=C1C(=O)O[C@@H]2C[C@@H](C)[C@@H]3C=CC(=O)[C@@]3(C)[C@@H](OC(=O)CC(C)C)[C@H]12`, the results for the IC50 in experiment [1] and in experiment [2] were 3.2 µM and 0.72 µM, respectively.
`C=C1C(=O)O[C@@H]2C[C@@H](C)[C@@H]3C=CC(=O)[C@@]3(C)[C@@H](OC(C)=O)[C@H]12` [ANGUSTIBALIN]: the results for the half-maximal inhibitory concentration (IC50) in experiment [1] and in experiment [2] were 1.3 µM and 0.22 µM, respectively.
Regarding `C=C1C(=O)O[C@@H]2C[C@@H](C)[C@@H]3[C@@H](O)CC(=O)[C@@]3(C)[C@@H](OC(=O)/C(C)=C/C)[C@H]12` [ARNIFOLIN], the half-maximal inhibitory concentration (IC50) amounted to 62 µM in experiment [1] and 4 µM in experiment [2].
Regarding `C=C1C(=O)O[C@H]2C[C@@H](C)[C@@H]3C=CC(=O)[C@@]3(C)[C@@H](OC(C)=O)[C@H]12` [BIGELOVIN], the IC50 in experiment [1] came to 2 µM; in experiment [2], 0.36 µM.
For `C=C1C(=O)O[C@@H]2C[C@@H](C)[C@@H]3[C@@H](OC(C)=O)C[C@@H](O)[C@@]3(C)[C@@H](O)[C@H]12` [CHAMISSONOLIDE], the IC50 was 106 µM in experiment [1] and 7.6 µM in experiment [2].
Consider `C=C1C(=O)O[C@@H]2C[C@@H](C)[C@@H]3C=CC(=O)[C@@]3(C)[C@@H](OC(=O)C(C)C)[C@H]12` [HELENALINISOBUTYRATE], for which the IC50 in experiment [1] was 1.3 µM; in experiment [2], 0.17 µM.
As for `C=C1C(=O)O[C@@H]2C[C@@H](C)[C@@H]3C=CC(=O)[C@@]3(C)[C@@H](O)[C@H]12` [HELENALIN], the concentration for half-maximal inhibition (IC50) in experiment [1] was determined as 2.4 µM; in experiment [2], 0.39 µM.
As for `C=C1C(=O)O[C@H]2C[C@@H](C)[C@@H]3C=CC(=O)[C@@]3(C)[C@H](O)[C@H]12` [MEXICANIN I], the IC50 in experiment [1] is 2.7 µM; in experiment [2], 0.56 µM.
